In data set [1] the target is T1, Interstitial collagenase (Homo sapiens, UniProt P03956).
T1 sequence (P03956 whole entry): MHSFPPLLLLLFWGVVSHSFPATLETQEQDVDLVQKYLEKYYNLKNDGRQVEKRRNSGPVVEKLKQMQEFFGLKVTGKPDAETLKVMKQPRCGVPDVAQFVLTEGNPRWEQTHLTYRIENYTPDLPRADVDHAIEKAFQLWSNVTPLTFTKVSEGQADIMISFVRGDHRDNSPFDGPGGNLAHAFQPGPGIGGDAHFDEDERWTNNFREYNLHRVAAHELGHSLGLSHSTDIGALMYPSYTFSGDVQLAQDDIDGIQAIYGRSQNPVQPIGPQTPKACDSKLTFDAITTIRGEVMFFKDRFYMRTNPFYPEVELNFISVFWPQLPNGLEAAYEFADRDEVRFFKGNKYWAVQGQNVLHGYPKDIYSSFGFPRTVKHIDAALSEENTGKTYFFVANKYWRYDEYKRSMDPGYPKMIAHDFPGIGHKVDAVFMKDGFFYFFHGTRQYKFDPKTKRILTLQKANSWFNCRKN
Description: Inhibition of MMP1.

The target of data set [2] is 72 kDa type IV collagenase (Homo sapiens, UniProt P08253). The experiment in a line: Inhibition of MMP2.
The target in data set [3] is Stromelysin-1 (Homo sapiens, UniProt P08254). The experiment in a line: Inhibition of MMP3 catalytic domain. A digest of the protocol:
(§1)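 Buffer: 50 mM Hepes pH 7.0, 10 mM CaCl2, 1 mM DTNB, 0.005% Brij 35, 1% final DMSO. […] Initial rate read as A412 increase at 25 °C. At least triplicate inhibitor titrations. % of control activity fit to a sloped IC50 equation.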

Data set [4] deals with T2, Matrilysin (Homo sapiens, UniProt P09237).
T2 sequence (P09237 whole entry): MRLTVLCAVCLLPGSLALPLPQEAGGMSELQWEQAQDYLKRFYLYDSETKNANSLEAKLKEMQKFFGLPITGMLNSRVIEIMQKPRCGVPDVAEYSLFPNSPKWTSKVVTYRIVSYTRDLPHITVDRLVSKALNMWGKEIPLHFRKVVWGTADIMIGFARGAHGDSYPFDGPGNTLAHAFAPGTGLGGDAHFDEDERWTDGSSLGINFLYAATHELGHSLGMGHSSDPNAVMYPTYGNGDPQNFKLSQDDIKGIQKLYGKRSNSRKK
Description: Inhibition of MMP7. The method in brief: as §1

In data set [5] the target is Neutrophil collagenase (Homo sapiens, UniProt P22894). The experiment in a line: Inhibition of MMP8 catalytic domain.
The target of data set [6] is Matrix metalloproteinase-9 (Homo sapiens, UniProt P14780). The experiment in a line: Inhibition of MMP9.
The target of data set [7] is Matrix metalloproteinase-14 (Homo sapiens, UniProt P50281). The experiment in a line: Inhibition of MMP14 catalytic domain. A digest of the protocol:
as §1

Data set [8] concerns the target Macrophage metalloelastase (Homo sapiens, UniProt P39900). Description: Inhibition of MMP12 catalytic domain. A digest of the protocol:
as §1

In data set [9] the target is T3, Matrix metalloproteinase-17 (Homo sapiens, UniProt Q9ULZ9).
T3 sequence (Q9ULZ9 whole entry): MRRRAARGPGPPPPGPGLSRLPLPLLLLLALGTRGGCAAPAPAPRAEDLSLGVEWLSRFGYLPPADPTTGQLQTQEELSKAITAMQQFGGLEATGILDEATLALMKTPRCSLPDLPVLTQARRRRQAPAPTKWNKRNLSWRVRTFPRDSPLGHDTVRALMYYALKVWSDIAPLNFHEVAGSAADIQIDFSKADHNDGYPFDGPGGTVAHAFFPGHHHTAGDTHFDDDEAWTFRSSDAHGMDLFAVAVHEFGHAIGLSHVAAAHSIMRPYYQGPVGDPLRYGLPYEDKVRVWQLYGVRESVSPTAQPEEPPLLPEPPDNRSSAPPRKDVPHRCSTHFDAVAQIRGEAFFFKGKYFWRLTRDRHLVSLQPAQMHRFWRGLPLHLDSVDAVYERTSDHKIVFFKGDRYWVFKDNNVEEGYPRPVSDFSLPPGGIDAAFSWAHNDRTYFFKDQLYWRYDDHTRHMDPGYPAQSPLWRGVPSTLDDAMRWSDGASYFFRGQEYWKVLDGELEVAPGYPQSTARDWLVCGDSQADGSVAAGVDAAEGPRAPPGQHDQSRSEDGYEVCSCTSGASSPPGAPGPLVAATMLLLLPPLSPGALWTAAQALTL
Description: Inhibition of MMP17 catalytic domain. The method in brief: as §1

Data set [10] addresses T4, A disintegrin and metalloproteinase with thrombospondin motifs 4 (Homo sapiens, UniProt O75173).
T4 sequence (O75173 whole entry): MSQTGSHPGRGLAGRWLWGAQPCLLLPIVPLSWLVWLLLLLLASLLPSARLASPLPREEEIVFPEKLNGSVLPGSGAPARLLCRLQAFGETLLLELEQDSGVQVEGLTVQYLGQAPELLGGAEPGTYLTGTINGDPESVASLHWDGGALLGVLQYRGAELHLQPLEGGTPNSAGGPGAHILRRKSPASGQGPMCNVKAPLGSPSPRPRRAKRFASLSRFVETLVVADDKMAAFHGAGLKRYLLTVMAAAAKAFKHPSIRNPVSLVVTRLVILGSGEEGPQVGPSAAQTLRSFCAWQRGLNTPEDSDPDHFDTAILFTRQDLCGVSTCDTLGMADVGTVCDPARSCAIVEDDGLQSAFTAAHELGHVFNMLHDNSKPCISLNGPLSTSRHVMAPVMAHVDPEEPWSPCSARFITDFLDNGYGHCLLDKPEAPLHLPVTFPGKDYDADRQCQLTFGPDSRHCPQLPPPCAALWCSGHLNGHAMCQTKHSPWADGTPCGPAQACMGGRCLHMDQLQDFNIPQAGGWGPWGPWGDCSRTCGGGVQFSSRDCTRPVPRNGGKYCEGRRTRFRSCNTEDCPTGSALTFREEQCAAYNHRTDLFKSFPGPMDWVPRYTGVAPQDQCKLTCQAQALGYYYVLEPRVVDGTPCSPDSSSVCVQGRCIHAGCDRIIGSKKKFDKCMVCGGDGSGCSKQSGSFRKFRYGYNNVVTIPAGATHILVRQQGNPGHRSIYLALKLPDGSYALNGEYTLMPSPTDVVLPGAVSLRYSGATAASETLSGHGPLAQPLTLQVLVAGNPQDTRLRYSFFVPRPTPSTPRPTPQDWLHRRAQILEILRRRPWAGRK
The experiment in a line: Inhibition of human ADAMTS4 assessed as cleavage of aggrecan substrate. The method in brief:
(§2)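 Isolated human enzyme with native aggrecan as substrate. Cleavage quantified using the BC-3 neoepitope antibody.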

Data set [11] has as its target T5, A disintegrin and metalloproteinase with thrombospondin motifs 5 (Homo sapiens, UniProt Q9UNA0).
T5 sequence (Q9UNA0 whole entry): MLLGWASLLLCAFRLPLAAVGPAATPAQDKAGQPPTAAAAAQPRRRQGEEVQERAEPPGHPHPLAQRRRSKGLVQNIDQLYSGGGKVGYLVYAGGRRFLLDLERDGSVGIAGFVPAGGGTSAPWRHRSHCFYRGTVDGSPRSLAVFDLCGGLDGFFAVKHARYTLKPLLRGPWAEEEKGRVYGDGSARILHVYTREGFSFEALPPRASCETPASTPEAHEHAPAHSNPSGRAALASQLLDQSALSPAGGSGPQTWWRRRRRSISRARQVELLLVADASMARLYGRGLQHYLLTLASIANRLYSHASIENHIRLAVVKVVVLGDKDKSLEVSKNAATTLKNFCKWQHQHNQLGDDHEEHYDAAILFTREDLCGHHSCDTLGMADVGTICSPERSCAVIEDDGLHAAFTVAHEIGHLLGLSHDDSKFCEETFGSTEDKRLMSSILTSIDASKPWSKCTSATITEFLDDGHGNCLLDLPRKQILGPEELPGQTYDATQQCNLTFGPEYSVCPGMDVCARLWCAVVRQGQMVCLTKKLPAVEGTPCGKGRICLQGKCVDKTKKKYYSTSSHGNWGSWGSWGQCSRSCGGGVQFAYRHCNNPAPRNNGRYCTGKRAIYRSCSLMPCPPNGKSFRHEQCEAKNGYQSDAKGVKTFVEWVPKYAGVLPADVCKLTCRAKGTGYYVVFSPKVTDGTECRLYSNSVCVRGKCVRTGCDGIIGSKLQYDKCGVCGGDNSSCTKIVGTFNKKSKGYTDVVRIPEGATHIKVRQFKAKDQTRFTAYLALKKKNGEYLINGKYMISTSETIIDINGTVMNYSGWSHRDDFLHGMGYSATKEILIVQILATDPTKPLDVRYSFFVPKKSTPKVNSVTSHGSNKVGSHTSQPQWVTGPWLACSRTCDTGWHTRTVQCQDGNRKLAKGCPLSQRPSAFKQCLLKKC
Description: Inhibition of human ADAMTS5 assessed as cleavage of aggrecan substrate. The method in brief: as §2

Data set [12] can be described thus: Solubility in phosphate buffer at pH 7.5. The data set is classed as physicochemical.
A short description of data set [13]: Solubility in phosphate buffer at pH 6.5. It is filed as physicochemical.
Data set [14] can be described thus: Solubility in phosphate buffer at pH 6. It is filed as physicochemical.
The test system of data set [15] is Cartilage tissue. Description: Inhibition of IL1alpha and oncostatin M-stimulated hydroxyproline release from bovine nasal cartilage. The note with it: Bos taurus. It is filed as functional, tissue-based. The method in brief: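 Bovine nasal cartilage explants (1 × 3 mm, 9 per group) cultured 2 weeks with interleukin-1 (50 ng/ml) plus oncostatin M (50 ng/ml), with vehicle or up to 10 µM inhibitor. Medium refreshed twice weekly and pooled for hydroxyproline assay; remaining cartilage papain-digested and its hydroxyproline measured. IC50 taken from a plot of inhibition of cartilage degradation; means ± S.E.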

Data set [16] concerns Oryctolagus cuniculus. Description: Inhibition of cartilage damage in New Zealand white rabbit osteoarthritis model assessed as reduction of cartilage lesion on tibial plateau at 30 mg/kg, po twice daily after 5 weeks relative to control. The data set is classed as functional. Further details: scale not given: the % may be the effect or the level left. The method in brief: (§3)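 Oral dosing 30 mg/kg or vehicle twice daily from day 1 post-op for 5 weeks. Joints removed, stained with India ink; two-dimensional lesion areas on tibial plateaus and femoral condyles measured; means ± S.E., compared to vehicle.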

Data set [17] has as its system Rattus norvegicus. Description: Inhibition of human MMP13-induced type 2 collagen degradation in rat cartilage damage model assessed as type2 collagen neoepitope biomarker level at 0.1 mg/kg, po by enzyme-linked immunosorbent assay. The data set is classed as functional, organism-based. Further details: dose 0.1 mg/kg. The method in brief:
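Rats (12 per group) dosed orally with vehicle or various doses; 3 h later knees injected intra-articularly with 12 µg activated full-length human MMP13. Sacrifice 2 h after injection; synovial space lavaged twice with 80 µl saline. Type II collagen neoepitope in lavage quantified by ELISA.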

The test system of data set [18] is Oryctolagus cuniculus. Description: Inhibition of cartilage damage in New Zealand white rabbit osteoarthritis model assessed as reduction of cartilage lesion on femoral condyles at 30 mg/kg, po twice daily after 5 weeks relative to control. Further details: scale not given: the % may be the effect or the level left. It is filed as functional, Condyle. The method in brief: as §3

Data set [19] can be described thus: Plasma concentration in New Zealand white rabbit osteoarthritis model at 30 mg/kg, po twice daily after 5 weeks. It is filed as ADME, organism-based, Oryctolagus cuniculus. The arrangement: dose 30 mg/kg, route oral.
The nature of data set [20]: AUC (0 to 24 hrs) in New Zealand white rabbit osteoarthritis model at 30 mg/kg, po twice daily after 5 weeks. The data set is classed as ADME, organism-based, Oryctolagus cuniculus. The note with it: in vivo. Further details: time < 24 hr, dose 30 mg/kg, route oral.
A short description of data set [21]: AUC (0 to 24 hrs) in Sprague-Dawley rat model of musculoskeletal syndrome side effect at 2000 mg/kg/day, po after 14 days. It is filed as ADME, organism-based. The arrangement: time < 24 hr, dose 2000 mg/kg/day, route oral. The note with it: in vivo.
Data set [22] is described as follows: Drug level in Sprague-Dawley rat model of musculoskeletal syndrome side effect at 2000 mg/kg/day, po after 14 days. The data set is classed as ADME, organism-based. The arrangement: route oral. The note with it: in vivo.
The test system of data set [23] is Rattus norvegicus. The experiment in a line: Toxicity in Sprague-Dawley rat model of musculoskeletal syndrome side effect assessed as induction of joint fibroplasia at 2000 mg/kg/day, po after 14 days. It is filed as organism-based. The arrangement: route oral. The note with it: in vivo, 336 h. A digest of the protocol:
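Sprague-Dawley rats (6/sex) given vehicle or 2000 mg/kg/day orally for 14 days; a non-selective hydroxamate MMP inhibitor at 2000 mg/kg/day as positive control. Calcaneon tendon and femorotibial, tibiotarsal, humeroradial joints taken bilaterally; femorotibial joints formalin-fixed, decalcified, H&E-stained, examined by light microscopy for fibroplasia.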

Data set [24] relates to O=C(OCc1ccccc1)c1cn2c(=O)n(Cc3ccccc3)c(=O)cc2s1. The note with it: Homo sapiens.

Converted amounts (≈) assume the structure as drawn. The source made the active and inactive calls. The rule behind the calls is not given here.

Sequence of Matrix metalloproteinase-9 (P14780 whole entry, the tested form may be a part): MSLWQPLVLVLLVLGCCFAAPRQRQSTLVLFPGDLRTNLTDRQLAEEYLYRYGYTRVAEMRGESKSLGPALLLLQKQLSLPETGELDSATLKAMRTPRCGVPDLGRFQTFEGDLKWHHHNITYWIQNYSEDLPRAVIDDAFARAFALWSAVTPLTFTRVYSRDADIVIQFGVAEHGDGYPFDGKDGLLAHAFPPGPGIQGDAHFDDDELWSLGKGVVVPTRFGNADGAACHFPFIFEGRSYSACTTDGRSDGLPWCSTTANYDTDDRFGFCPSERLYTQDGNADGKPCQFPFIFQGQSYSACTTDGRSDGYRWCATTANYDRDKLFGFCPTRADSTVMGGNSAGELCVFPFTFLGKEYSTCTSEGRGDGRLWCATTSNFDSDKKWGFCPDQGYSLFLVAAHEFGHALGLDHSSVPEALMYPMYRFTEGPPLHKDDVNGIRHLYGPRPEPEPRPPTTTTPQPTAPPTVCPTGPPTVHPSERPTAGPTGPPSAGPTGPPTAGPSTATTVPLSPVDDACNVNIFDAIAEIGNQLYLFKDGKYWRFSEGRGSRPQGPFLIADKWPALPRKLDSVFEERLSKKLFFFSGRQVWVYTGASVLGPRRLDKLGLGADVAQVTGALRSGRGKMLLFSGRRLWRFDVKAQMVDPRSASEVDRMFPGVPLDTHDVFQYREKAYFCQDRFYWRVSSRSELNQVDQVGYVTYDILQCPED
Sequence of 72 kDa type IV collagenase (P08253 whole entry, the tested form may be a part): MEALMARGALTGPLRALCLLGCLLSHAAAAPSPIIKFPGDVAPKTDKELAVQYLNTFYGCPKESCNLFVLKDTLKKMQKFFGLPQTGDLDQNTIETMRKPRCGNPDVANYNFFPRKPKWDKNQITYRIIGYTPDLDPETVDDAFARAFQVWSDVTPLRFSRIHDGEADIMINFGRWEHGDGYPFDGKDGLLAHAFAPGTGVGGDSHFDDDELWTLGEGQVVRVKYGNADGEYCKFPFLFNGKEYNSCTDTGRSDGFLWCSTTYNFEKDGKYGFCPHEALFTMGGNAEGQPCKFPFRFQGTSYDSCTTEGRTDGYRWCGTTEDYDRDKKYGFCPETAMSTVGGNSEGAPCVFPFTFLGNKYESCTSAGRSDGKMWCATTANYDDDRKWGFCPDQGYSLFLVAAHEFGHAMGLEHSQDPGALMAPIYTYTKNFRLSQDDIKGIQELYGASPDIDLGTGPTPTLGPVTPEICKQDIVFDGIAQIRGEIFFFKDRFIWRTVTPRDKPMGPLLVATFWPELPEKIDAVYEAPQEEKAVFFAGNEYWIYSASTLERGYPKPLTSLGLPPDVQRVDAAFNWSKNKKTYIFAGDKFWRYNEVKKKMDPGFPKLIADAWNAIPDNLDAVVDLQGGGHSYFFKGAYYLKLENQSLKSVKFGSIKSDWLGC
Sequence of Stromelysin-1 (P08254 whole entry, the tested form may be a part): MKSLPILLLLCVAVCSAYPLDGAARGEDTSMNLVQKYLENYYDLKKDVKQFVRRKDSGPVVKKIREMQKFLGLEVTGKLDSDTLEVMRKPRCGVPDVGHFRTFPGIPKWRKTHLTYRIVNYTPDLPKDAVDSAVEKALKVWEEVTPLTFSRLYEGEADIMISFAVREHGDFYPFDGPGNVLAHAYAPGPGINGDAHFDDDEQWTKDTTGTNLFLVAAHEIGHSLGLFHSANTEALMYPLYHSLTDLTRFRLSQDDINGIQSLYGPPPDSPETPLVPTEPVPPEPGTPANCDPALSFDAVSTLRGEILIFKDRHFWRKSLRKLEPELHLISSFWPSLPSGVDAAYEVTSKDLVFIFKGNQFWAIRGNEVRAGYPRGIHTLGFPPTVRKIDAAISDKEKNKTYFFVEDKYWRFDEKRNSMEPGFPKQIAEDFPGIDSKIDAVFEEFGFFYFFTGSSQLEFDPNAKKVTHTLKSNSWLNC
Sequence of Neutrophil collagenase (P22894 whole entry, the tested form may be a part): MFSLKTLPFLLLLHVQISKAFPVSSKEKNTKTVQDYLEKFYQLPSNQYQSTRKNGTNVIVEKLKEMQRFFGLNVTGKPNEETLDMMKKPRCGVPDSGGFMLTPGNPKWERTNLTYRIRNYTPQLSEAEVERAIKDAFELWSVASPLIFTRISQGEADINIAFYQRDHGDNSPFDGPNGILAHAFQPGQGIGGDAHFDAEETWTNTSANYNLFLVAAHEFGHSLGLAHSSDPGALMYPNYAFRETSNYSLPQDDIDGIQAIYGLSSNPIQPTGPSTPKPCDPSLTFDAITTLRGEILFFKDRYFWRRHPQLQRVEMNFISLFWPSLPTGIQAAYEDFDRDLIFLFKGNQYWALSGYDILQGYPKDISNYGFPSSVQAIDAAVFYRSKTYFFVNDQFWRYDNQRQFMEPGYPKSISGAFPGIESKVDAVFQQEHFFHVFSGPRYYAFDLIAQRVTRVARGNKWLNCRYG
Sequence of Macrophage metalloelastase (P39900 whole entry, the tested form may be a part): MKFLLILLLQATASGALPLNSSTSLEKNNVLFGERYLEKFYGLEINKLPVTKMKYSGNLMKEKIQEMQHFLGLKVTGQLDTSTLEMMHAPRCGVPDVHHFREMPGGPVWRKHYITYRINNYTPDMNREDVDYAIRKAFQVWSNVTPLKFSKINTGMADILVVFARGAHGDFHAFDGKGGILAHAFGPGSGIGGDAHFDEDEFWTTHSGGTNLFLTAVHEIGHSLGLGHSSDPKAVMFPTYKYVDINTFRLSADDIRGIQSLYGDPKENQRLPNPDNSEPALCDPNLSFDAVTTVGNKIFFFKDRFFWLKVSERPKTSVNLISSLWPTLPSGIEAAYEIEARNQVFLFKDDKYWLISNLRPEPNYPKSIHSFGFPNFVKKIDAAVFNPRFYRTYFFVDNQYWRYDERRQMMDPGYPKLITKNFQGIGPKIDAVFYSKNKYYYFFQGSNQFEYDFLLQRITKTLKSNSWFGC

As to `Cn1c(=O)n(Cc2ccc(C(=O)O)cc2)c(=O)c2cc(C#CCc3ccccc3)ccc21`, the IC50 in data set [1] was greater than 30 µM; in data set [2] it was greater than 30 µM; in data set [3], greater than 30 µM; in data set [4] it was greater than 30 µM; in [5] it was greater than 100 µM; in data set [6], greater than 100 µM. Moreover, the IC50 was greater than 30 µM in data set [7]; greater than 100 µM in data set [8]; greater than 30 µM in data set [9]; greater than 25 µM in data set [10]; greater than 25 µM in data set [11]; 1.3 µM in data set [15]. Besides, the solubility in data set [12] is less than 3 µM; in data set [13] it was less than 3 µM; in [14] it was 20 µM (≈ 8.49 µg/mL). Further, the Activity in data set [16] is 68%; in [18] it was 51%; in [23], “Non-toxic”. In addition, the outcome in data set [17] was Active. In [19], this compound gave an AUC at 840 h of 200 µg·h/mL. Moreover, the figures for the AUC at 24 h in data set [20] and in data set [21] were 6 µg·h/mL and 1010 µg·h/mL, respectively. In [22], this compound registered an AUC at 336 h of 30 µg·h/mL.
As for “Collagenase 3 (Homo sapiens) (from UniProt P45452)”, the Km in [24] came out at 48 µM.

As a reminder, the IC50 is the concentration at which inhibition is half-maximal. One may read the solubility as how much of the substance goes into solution per volume. As a reminder, the Km is the concentration of substrate that gives half-maximal velocity.

The record behind these values is ChEMBL document CHEMBL1156486, “Discovery and characterization of a novel inhibitor of matrix metalloprotease-13 that reduces cartilage damage in vivo without joint fibroplasia side effects” (J Biol Chem, 2007).
